Measurements as given in ChEMBL document CHEMBL5674880 (PLoS One, 2018).

Tests used:
[1] = biological target: Histone-lysine N-methyltransferase SMYD3 (Homo sapiens, UniProt Q9H7B4); test: Inhibition of SMYD3 (unknown origin)
Y79 [2] = test: Antiproliferative activity against human Y79 cells in 2D growth culture; type: functional, cell-based
Summary of the method: (§1)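 2D monolayer culture in the Eurofins Oncopanel of 240 cancer cell lines (mycoplasma negative, STR verified). Compound dosed across a concentration series with a top concentration of 25 μM. Each value is the mean of three replicates.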

SK-LU-1 = test: Antiproliferative activity against human SK-LU-1 cells expressing KRAS G12D mutant; type: functional, cell-based
NCI-H2122 = test: Antiproliferative activity against human NCI-H2122 cells expressing KRAS G12C mutant; type: functional, cell-based
Summary of the method: (§2)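 Proliferation of human lung cancer cell lines (NSCLC and others) with KRAS mutant or wild-type status. Compound was tested at concentrations up to 25 µM.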

[3] = Antiproliferative activity against human SK-N-BE(2)-C cells in 3D growth culture; type: functional, cell-based
Summary of the method: (§3)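 3D growth in matrigel, within a 140-cell-line panel of the Eurofins Oncopanel (mycoplasma negative, STR verified). Compound dosed across a concentration series with a top concentration of 25 μM. Each value is the mean of three replicates.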

[4] = Antiproliferative activity against human SK-N-BE(2)-C cells in 2D growth culture; type: functional, cell-based; summary of the method: as §1
COR-L105 = test: Antiproliferative activity against human COR-L105 cells expressing wild-type KRAS; type: functional, cell-based; summary of the method: as §2
HepG2 = test: Antiproliferative activity against human HepG2 cells; type: functional, cell-based
PC-3 [5] = test: Antiproliferative activity against human PC-3 cells in 3D growth culture; type: functional, cell-based
Summary of the method: (§4)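 3D proliferation in the Eurofins Oncopanel, with a panel of 140 human cancer cell lines grown in Matrigel. The highest concentration tested was 25 μM. Each value is the mean of three replicates.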

H4 = test: Antiproliferative activity against human H4 cells in 2D growth culture; type: functional, cell-based
Summary of the method: (§5)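 2D monolayer proliferation screen across the 240-line Eurofins Oncopanel of human cancer cell lines (mycoplasma-negative, STR-verified). Compound was titrated to a highest tested concentration of 25 μM. Values are the mean of three replicates.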

HLE = test: Antiproliferative activity against human HLE cells in 2D growth culture; type: functional, cell-based; summary of the method: as §5
J82 [6] = test: Antiproliferative activity against human J82 cells in 2D growth culture; type: functional, cell-based; summary of the method: as §5
HOS = test: Antiproliferative activity against human HOS cells in 2D growth culture; type: functional, cell-based; summary of the method: as §5
PC-3 [7] = test: Antiproliferative activity against human PC-3 cells in 2D growth culture; type: functional, cell-based; summary of the method: as §5
Hs 766 [8] = test: Antiproliferative activity against human Hs766T cells in 3D growth culture; type: functional, cell-based; summary of the method: as §4
AGS = test: Antiproliferative activity against human AGS cells in 2D growth culture; type: functional, cell-based; summary of the method: as §5
[9] = Antiproliferative activity against human C4-1 cells in 2D growth culture; type: functional, cell-based; summary of the method: as §5
MX1 = test: Antiproliferative activity against human MX1 cells in 2D growth culture; type: functional, cell-based; summary of the method: as §5
J82 [10] = test: Antiproliferative activity against human J82 cells in 3D growth culture; type: functional, cell-based; summary of the method: as §4
HT = test: Antiproliferative activity against human HT cells in 2D growth culture; type: functional, cell-based; summary of the method: as §5
EB-3 = test: Antiproliferative activity against human EB-3 cells in 2D growth culture; type: functional, cell-based; summary of the method: as §5
DK-MG = test: Antiproliferative activity against human DK-MG cells in 2D growth culture; type: functional, cell-based; summary of the method: as §5
5637 [11] = test: Antiproliferative activity against human 5637 cells in 3D growth culture; type: functional, cell-based; summary of the method: as §4
Hs 766 [12] = test: Antiproliferative activity against human Hs 766T cells in 2D growth culture; type: functional, cell-based; summary of the method: as §5
5637 [13] = test: Antiproliferative activity against human 5637 cells in 2D growth culture; type: functional, cell-based; summary of the method: as §5
[14] = Antiproliferative activity against human MT-3 cells in 2D growth culture; type: functional, cell-based; summary of the method: as §5
NCI-H441 = test: Antiproliferative activity against human NCI-H441 cells expressing KRAS G12V mutant; type: functional, cell-based; summary of the method: as §2
[15] = Antiproliferative activity against human HLF cells in 3D growth culture; type: functional, cell-based; summary of the method: as §4
NCI-H2081 = test: Antiproliferative activity against human NCI-H2081 cells expressing wild-type KRAS; type: functional, cell-based; summary of the method: as §2
JAR [16] = test: Antiproliferative activity against human JAR cells in 3D growth culture; type: functional, cell-based; summary of the method: as §4
JAR [17] = test: Antiproliferative activity against human JAR cells in 2D growth culture; type: functional, cell-based; summary of the method: as §5
T-24 = test: Antiproliferative activity against human T24 cells in 2D growth culture; type: functional, cell-based; summary of the method: as §1
DMS-153 = test: Antiproliferative activity against human DMS-153 cells expressing wild-type KRAS; type: functional, cell-based; summary of the method: as §2
DMS-53 = test: Antiproliferative activity against human DMS-53 expressing wild-type KRAS; type: functional, cell-based; summary of the method: as §2
HT-3 [18] = test: Antiproliferative activity against human HT-3 cells in 3D growth culture; type: functional, cell-based; summary of the method: as §4
[19] = Antiproliferative activity against human HLF cells in 2D growth culture; type: functional, cell-based; summary of the method: as §5
ES-2 [20] = test: Antiproliferative activity against human ES2 cells in 3D growth culture; type: functional, cell-based; summary of the method: as §4
[21] = Antiproliferative activity against human MT-3 cells in 3D growth culture; type: functional, cell-based; summary of the method: as §4
SH-4 [22] = test: Antiproliferative activity against human SH-4 cells in 2D growth culture; type: functional, cell-based; summary of the method: as §1
HT-3 [23] = test: Antiproliferative activity against human HT-3 cells in 2D growth culture; type: functional, cell-based; summary of the method: as §5
DOHH-2 = test: Antiproliferative activity against human DOHH-2 cells in 2D growth culture; type: functional, cell-based; summary of the method: as §5
SH-4 [24] = test: Antiproliferative activity against human SH-4 cells in 3D growth culture; type: functional, cell-based; summary of the method: as §3
Y79 [25] = test: Antiproliferative activity against human Y79 cells in 3D growth culture; type: functional, cell-based; summary of the method: as §3
SW1573 = test: Antiproliferative activity against human SW1573 cells expressing KRAS G12C mutant; type: functional, cell-based
[26] = Antiproliferative activity against human A7 cells in 2D growth culture; type: functional, cell-based; summary of the method: as §5
NCI-H2029 = test: Antiproliferative activity against human NCI-H2029 cells expressing wild-type KRAS; type: functional, cell-based; summary of the method: as §2
KLE = test: Antiproliferative activity against human KLE cells in 2D growth culture; type: functional, cell-based; summary of the method: as §5
U-266 = test: Antiproliferative activity against human U266B1 cells in 2D growth culture; type: functional, cell-based; summary of the method: as §1
RD [27] = test: Antiproliferative activity against human RD cells in 3D growth culture; type: functional, cell-based; summary of the method: as §4
NCI-H23 = test: Antiproliferative activity against human NCI-H23 cells expressing KRAS G12C mutant; type: functional, cell-based; summary of the method: as §2
A549 = test: Antiproliferative activity against human A549 cells expressing KRAS G12S mutant; type: functional, cell-based; summary of the method: as §2
RD [28] = test: Antiproliferative activity against human RD cells in 2D growth culture; type: functional, cell-based; summary of the method: as §5
SR = test: Antiproliferative activity against human SR cells in 2D growth culture; type: functional, cell-based; summary of the method: as §1
[29] = Antiproliferative activity against human C4-1 cells in 3D growth culture; type: functional, cell-based; summary of the method: as §4
RKO [30] = test: Antiproliferative activity against human RKO cells in 3D growth culture; type: functional, cell-based; summary of the method: as §3
C32 [31] = test: Antiproliferative activity against human C32 cells in 2D growth culture; type: functional, cell-based; summary of the method: as §5
[32] = Antiproliferative activity against human BC1 cells in 2D growth culture; type: functional, cell-based; summary of the method: as §5
DB = test: Antiproliferative activity against human DB cells in 2D growth culture; type: functional, cell-based; summary of the method: as §5
COR-L88 = test: Antiproliferative activity against human COR-L88 cells expressing wild-type KRAS; type: functional, cell-based; summary of the method: as §2
RKO [33] = test: Antiproliferative activity against human RKO cells in 2D growth culture; type: functional, cell-based; summary of the method: as §5
EM-2 = test: Antiproliferative activity against human EM-2 cells in 2D growth culture; type: functional, cell-based; summary of the method: as §5
SHP77 = test: Antiproliferative activity against human SHP77 cells expressing KRAS G12V mutant; type: functional, cell-based
C32 [34] = test: Antiproliferative activity against human C32 cells in 3D growth culture; type: functional, cell-based; summary of the method: as §4
ES-2 [35] = test: Antiproliferative activity against human ES-2 cells in 2D growth culture; type: functional, cell-based; summary of the method: as §5

Histone-lysine N-methyltransferase SMYD3, sequence (Q9H7B4 whole entry): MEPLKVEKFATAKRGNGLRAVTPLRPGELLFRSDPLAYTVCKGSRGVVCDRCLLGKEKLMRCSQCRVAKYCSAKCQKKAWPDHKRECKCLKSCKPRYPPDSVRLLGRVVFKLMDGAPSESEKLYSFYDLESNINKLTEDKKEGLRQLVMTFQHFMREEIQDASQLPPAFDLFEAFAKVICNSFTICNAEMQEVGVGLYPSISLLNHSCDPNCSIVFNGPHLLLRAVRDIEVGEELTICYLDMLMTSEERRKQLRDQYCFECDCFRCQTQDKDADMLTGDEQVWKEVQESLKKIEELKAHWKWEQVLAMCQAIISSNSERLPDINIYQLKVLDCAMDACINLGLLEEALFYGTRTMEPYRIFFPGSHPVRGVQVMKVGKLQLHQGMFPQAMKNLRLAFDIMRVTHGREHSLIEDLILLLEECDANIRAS

O=C1Cc2cc(C(=O)N[C@H]3C[C@H]4CC[C@@H](C3)N4S(=O)(=O)CC3CCN(CCCC(F)(F)F)CC3)c(Cl)cc2N1
IC50 [1]: 0.005 µM

N[C@H]1CC[C@H](S(=O)(=O)N2[C@@H]3CC[C@H]2C[C@@H](NC(=O)c2cc(C4CC4)on2)C3)CC1
IC50 (Y79 [2]): > 25 µM
IC50 (SK-LU-1): > 20 µM
IC50 (NCI-H2122): > 20 µM
IC50 [3]: > 25 µM
IC50 [4]: > 25 µM
IC50 (COR-L105): > 20 µM
IC50 (HepG2): > 40 µM
IC50 (PC-3 [5]): > 25 µM
IC50 (H4): > 25 µM
IC50 (HLE): > 25 µM
IC50 (J82 [6]): > 25 µM
IC50 (HOS): > 25 µM
IC50 (PC-3 [7]): > 25 µM
IC50 (Hs 766 [8]): > 25 µM
IC50 (AGS): > 25 µM
IC50 [9]: > 25 µM
IC50 (MX1): > 25 µM
IC50 (J82 [10]): > 25 µM
IC50 (HT): > 25 µM
IC50 (EB-3): > 25 µM
IC50 (DK-MG): > 25 µM
IC50 5637 [11]: > 25 µM
IC50 (Hs 766 [12]): > 25 µM
IC50 5637 [13]: > 25 µM
IC50 [14]: > 25 µM
IC50 (NCI-H441): > 20 µM
IC50 [15]: > 25 µM
IC50 (NCI-H2081): > 20 µM
IC50 (JAR [16]): > 25 µM
IC50 (JAR [17]): > 25 µM
IC50 (T-24): > 25 µM
IC50 (DMS-153): > 20 µM
IC50 (DMS-53): > 20 µM
IC50 (HT-3 [18]): > 25 µM
IC50 [19]: > 25 µM
IC50 (ES-2 [20]): > 25 µM
IC50 [21]: > 25 µM
IC50 (SH-4 [22]): > 25 µM
IC50 (HT-3 [23]): > 25 µM
IC50 (DOHH-2): > 25 µM
IC50 (SH-4 [24]): > 25 µM
IC50 (Y79 [25]): > 25 µM
IC50 (SW1573): > 20 µM
IC50 [26]: > 25 µM
IC50 (NCI-H2029): > 20 µM
IC50 (KLE): > 25 µM
IC50 (U-266): > 25 µM
IC50 (RD [27]): > 25 µM
IC50 (NCI-H23): > 20 µM
IC50 (A549): > 20 µM
IC50 (RD [28]): > 25 µM
IC50 (SR): > 25 µM
IC50 [29]: > 25 µM
IC50 (RKO [30]): > 25 µM
IC50 (C32 [31]): > 25 µM
IC50 [32]: > 25 µM
IC50 (DB): > 25 µM
IC50 (COR-L88): > 20 µM
IC50 (RKO [33]): > 25 µM
IC50 (EM-2): > 25 µM
IC50 (SHP77): > 20 µM
IC50 (C32 [34]): > 25 µM
IC50 (ES-2 [35]): > 25 µM
